Laboratory results taken from ChEMBL document CHEMBL2321694, “Novel 3-hydroxy vinylboronates influence sphingolipid metabolism, cause apoptosis in Jurkat cells and prevent tumor development in nude mice” (Bioorg Med Chem Lett, 2013).
pIC50: −log10 of the molar value. The source made the active and inactive calls. No cut-off for these calls is given here.

Experiments:
Jurkat [1] = assay: Cytotoxicity against human Jurkat cells assessed as cell survival after 72 hrs by MTT assay; type: functional, cell-based
Outline: (§1)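 Cells at 1 × 10^6 cells/ml were plated in RPMI 1640 without FCS; adherent lines (HT-29, ARH-77, Melanoma-624) were left overnight to attach first. Compound was added and MTT read after 72 h incubation at 37 °C, 5% CO2; IC50 derived.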

Jurkat [2] = assay: Cell cycle arrest at human Jurkat cells assessed as accumulation at sub G1 phase at 20 to 50 uM after 24 hrs by propidium iodide staining-based FACS flow cytometric analysis; type: functional; settings: 100 uM, in the assay text read “100 uM” for “20 to 50 uM”
Outline: (§2)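 Jurkat cells at 1 × 10^6 cells/ml were exposed to compound or vehicle (0.2% DMSO) for 24 h. They were then fixed in cold 70% ethanol, and RNAse (50 μg/ml) and PI were added in PBS. Cell-cycle distribution, including sub-G1, was read by flow cytometry. Data are mean ± s.d., with t test versus naïve control.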

Jurkat [3] = assay: Reduction of sphingomyelin synthesis in fluorescent Bodipy-12-ceramide-treated human Jurkat cells administered 30 mins prior to Bodipy-12-ceramide addition measured after 72 hrs by HPLC analysis in presence of 10% FCS; type: functional, cell-based
Outline: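 Jurkat cells (0.75 × 10^6 cells/ml) in medium with 10% FCS received compound or vehicle (0.1% DMSO); 30 min later 0.25 μM Bodipy-12-ceramide was added. After 72 h, lipids were extracted with dichloromethane/methanol, and ceramide and sphingomyelin percentages were quantified by C18 HPLC with fluorescence detection (Ex 505, Em 530 nm). Mean ± s.d., t test versus vehicle.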

HT-29 [4] = assay: Cytotoxicity against human HT-29 cells assessed as cell survival after 72 hrs by MTT assay; type: functional, cell-based; settings: for pIC50: Homo sapiens, HT-29, 72 h, read-out: IC50; outline: as §1
[5] = Cytotoxicity against human Melanoma-624 cells assessed as cell survival after 72 hrs by MTT assay; type: functional, cell-based; settings: Homo sapiens, 624, 72 h; outline: as §1
HT-29 [6] = assay: Antitumor activity against human HT-29 cells xenografted in nude mouse assessed as tumor growth inhibition at 50 mg/kg, ip measured up to day 33; type: functional, organism-based; set-up: dose 50 mg/kg
HT-29 [7] = assay: Antitumor activity against human HT-29 cells xenografted in nude mouse assessed as tumor growth inhibition at 50 mg/kg, ip measured after 33 days; type: functional, organism-based; set-up: dose 50 mg/kg
Outline: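 Female nude mice 5–6 weeks old (SPF, ~22 °C, 12-h light–dark) injected sc with 1 × 10^6 HT-29 cells, randomized same day to 50 mg/kg (n=5) or vehicle cremophor/ethanol/water (10:10:80) (n=6). Once-daily ip injections for 3 weeks (15 injections), then 4 weeks follow-up; read-out was percentage of tumor-free mice over time.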

Jurkat [8] = assay: Cell cycle arrest at human Jurkat cells assessed as accumulation at sub G1 phase at 100 uM after 24 hrs by propidium iodide staining-based FACS flow cytometric analysis relative to control; type: functional; outline: as §2
Mus musculus = assay: Toxicity in nude mouse xenografted with human HT-29 cells assessed as adverse effect at 50 mg/kg, ip up to day 50; type: organism-based; set-up: dose 50 mg/kg, route intraperitoneal; settings: in vivo
Outline: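 HT-29 xenograft (1 × 10^6 cells sc) in female nude mice dosed ip once daily for 3 weeks (15 injections) in cremophor/ethanol/water (10:10:80), followed to day 50; general health checked daily by weighing and clinical examination.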

Jurkat [9] = assay: Cytotoxicity against human Jurkat cells assessed as cell survival after 72 hrs by MTT assay in presence of 10% FCS; type: functional, cell-based
Outline: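 Jurkat MTT viability run in RPMI 1640 with 10% FCS, 72 h incubation with compound at 37 °C, 5% CO2; IC50 derived.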

ARH-77 = assay: Cytotoxicity against human ARH77 cells assessed as cell survival after 72 hrs by MTT assay; type: functional, cell-based; settings: for pIC50: Homo sapiens, ARH-77, 72 h, read-out: IC50; outline: as §1
Jurkat [10] = assay: Induction of apoptosis in human Jurkat cells assessed as increase in apoptotic cells at 100 uM after 24 hrs by annexin V-propidium iodide staining-based FACS flow cytometric analysis (reference value: 11.99%); type: functional

Row | SMILES | pIC50 (HT-29 [4]) | pIC50 (ARH-77) | also measured
1 | CCCCCCCC/C(=C\B1OC(C)(C)C(C)(C)O1)C(O)(c1ccccc1)C1CC1 (stereo unspecified) | 4.74 | 5.20 | pIC50 (Jurkat [1]): 4.79; Activity (Jurkat [2]): Active; Activity (Jurkat [3]): Dose-dependent effect; pIC50 [5]: 4.49; TGI (HT-29 [6]): Active; TGI (HT-29 [7]): inactive; fold change (FC) (Jurkat [8]): >2; Activity (Mus musculus): Non-toxic; pIC50 (Jurkat [9]): 4.08; Activity (Jurkat [10]): 15.22%
2 | CCC/C(=C\B1OC(C)(C)C(C)(C)O1)C1(O)CCCc2ccccc21 (stereo unspecified) | 4.06 | 4.19 | –
3 | CCC/C(=C\B1OC(C)(C)C(C)(C)O1)C(O)c1ccccc1 (stereo unspecified) | < 4.00 | – | IC50 (ARH-77; arh-77): Not Active
4 | CCCCC(C)(O)/C(=C/B1OC(C)(C)C(C)(C)O1)CCC (stereo unspecified) | 4.16 | 4.26 | –
5 | CCCCC/C(=C\B1OC(C)(C)C(C)(C)O1)C(O)(c1ccccc1)C1CC1 (stereo unspecified) | – | 4.98 | IC50 (HT-29 [4]; ht-29): Not Active
6 | CCC/C(=C\B1OC(C)(C)C(C)(C)O1)C(O)(c1ccccc1)C1CC1 (stereo unspecified) | 4.08 | 4.26 | –
7 | CCCCCCC(C)(O)/C(=C/B1OC(C)(C)C(C)(C)O1)CCC (stereo unspecified) | 4.24 | 4.47 | –
8 | CCCCCCCC/C(=C\B1OC(C)(C)C(C)(C)O1)C(C)(O)CCCCCC (stereo unspecified) | < 4.00 | 4.10 | –
